The subject of experiment [1] is T1, Lysosomal acid glucosylceramidase (Homo sapiens), P04062 [N409S].
T1 sequence (whole entry): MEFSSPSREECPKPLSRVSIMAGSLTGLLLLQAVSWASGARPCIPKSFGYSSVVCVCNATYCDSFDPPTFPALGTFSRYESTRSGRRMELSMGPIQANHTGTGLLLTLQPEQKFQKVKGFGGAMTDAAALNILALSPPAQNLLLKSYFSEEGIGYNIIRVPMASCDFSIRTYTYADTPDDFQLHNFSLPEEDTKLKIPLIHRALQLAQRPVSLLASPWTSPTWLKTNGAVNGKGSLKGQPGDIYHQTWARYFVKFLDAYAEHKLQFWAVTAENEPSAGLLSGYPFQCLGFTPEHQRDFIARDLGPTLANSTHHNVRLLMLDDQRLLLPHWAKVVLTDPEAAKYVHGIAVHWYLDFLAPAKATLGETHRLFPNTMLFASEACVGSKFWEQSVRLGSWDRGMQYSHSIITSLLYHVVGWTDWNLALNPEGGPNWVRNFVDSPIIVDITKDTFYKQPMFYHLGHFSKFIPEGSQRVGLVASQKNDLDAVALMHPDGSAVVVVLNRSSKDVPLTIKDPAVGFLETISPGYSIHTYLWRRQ
Nature of the experiment: Activation of intracellular glucocerebrosidase p.N370S mutant in gaucher patient fibroblast using 4-methylumbelliferyl beta-D-glucopyranoside as substrate assessed as concentration at which 50% of maximum increase in activity.

The species named for experiment [2] is Homo sapiens. The experiment in a line: Inhibition of human lysosomal alpha-galactosidase using 4-methylumbelliferyl alpha-D-galactopyranoside as substrate at 200 uM by fluorimetric analysis. The method, boiled down: (§1)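 Enzyme source was a lysosomal-enzyme-enriched ConA-bound human placental fraction, run in 100 mM citrate–phosphate pH 4.5 with 0.025% human serum albumin at 37 °C. Compound was tested at 200 μM in triplicate. An equal volume of 4-MU substrate was added: α-Glc 3.0 mM (α-glucosidase), α-Gal 1.0 mM (α-galactosidase), β-Gal 0.5 mM (β-galactosidase). Reactions were stopped with 4-fold excess 100 mM aminomethylpropanol and fluorescence read at 365/460 nm.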

For experiment [3], the system named is T1, Lysosomal acid glucosylceramidase (Homo sapiens), P04062 [N409S]. Nature of the experiment: Activation of intracellular glucocerebrosidase p.N370S mutant in gaucher patient fibroblast using 4-methylumbelliferyl beta-D-glucopyranoside as substrate relative to control.
Experiment [4] concerns the target Lysosomal alpha-glucosidase (Homo sapiens) (UniProt P10253). Nature of the experiment: Inhibition of human lysosomal alpha-glucosidase using 4-methylumbelliferyl alpha-D-glucopyranoside as substrate at 200 uM by fluorimetric analysis. The method, boiled down:
as §1

In experiment [5] the target is T2, Lysosomal acid glucosylceramidase (Homo sapiens) (UniProt P04062).
T2 sequence (whole entry): T1 sequence (whole entry) with S409N
The experiment in a line: Thermal denaturation of human glucocerebrosidase by differential scanning fluorimetry assessed as change in melting temperature at 100 uM and pH 7. For orientation: In DSF a fluorescence change marks the thermal transition of the protein.

For experiment [6], the species on record is Homo sapiens. Nature of the experiment: Activation of intracellular glucocerebrosidase p.L444P mutant in gaucher patient fibroblast using 4-methylumbelliferyl beta-D-glucopyranoside as substrate assessed as concentration at which 50% of maximum increase in activity.
Experiment [7] has as its target T3, Beta-galactosidase (Homo sapiens) (UniProt P16278).
T3 sequence (whole entry): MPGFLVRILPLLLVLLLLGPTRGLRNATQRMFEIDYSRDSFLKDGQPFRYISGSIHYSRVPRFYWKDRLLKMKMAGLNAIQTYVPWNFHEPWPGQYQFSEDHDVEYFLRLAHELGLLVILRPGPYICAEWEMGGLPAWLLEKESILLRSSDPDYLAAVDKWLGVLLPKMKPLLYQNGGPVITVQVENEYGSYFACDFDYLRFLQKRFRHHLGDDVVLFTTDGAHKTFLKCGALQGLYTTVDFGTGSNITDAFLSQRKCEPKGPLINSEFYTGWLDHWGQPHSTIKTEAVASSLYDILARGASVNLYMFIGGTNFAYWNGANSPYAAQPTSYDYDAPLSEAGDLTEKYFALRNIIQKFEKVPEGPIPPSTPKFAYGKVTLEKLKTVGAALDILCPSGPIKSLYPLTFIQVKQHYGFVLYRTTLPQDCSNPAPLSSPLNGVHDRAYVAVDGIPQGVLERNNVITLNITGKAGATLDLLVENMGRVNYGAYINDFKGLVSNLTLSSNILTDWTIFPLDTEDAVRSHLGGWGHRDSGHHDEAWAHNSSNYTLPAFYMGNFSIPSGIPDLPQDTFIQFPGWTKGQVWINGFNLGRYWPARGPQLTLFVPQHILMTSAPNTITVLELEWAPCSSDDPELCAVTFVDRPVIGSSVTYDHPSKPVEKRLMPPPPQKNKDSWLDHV
Nature of the experiment: Inhibition of human lysosomal beta-galactosidase using 4-methylumbelliferyl beta-Dgalactopyranoside as substrate at 200 uM by fluorimetric analysis. The method, boiled down:
as §1

The species named for experiment [8] is Homo sapiens. The experiment in a line: Activation of intracellular glucocerebrosidase p.L444P mutant in gaucher patient fibroblast using 4-methylumbelliferyl beta-D-glucopyranoside as substrate relative to control.
Experiment [9] has as its target T4, Lysosomal acid glucosylceramidase (Homo sapiens, UniProt P04062).
T4 sequence (P04062 whole entry): T1 sequence (whole entry) with S409N
The experiment in a line: Competitive inhibition of wild type human glucocerebrosidase using 2,4-dinitrophenyl beta-D-glucopyranoside as substrate after 3 mins by Dixon and Line-Weaver Burk plot analysis at pH 5. The gist of the method:
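Continuous UV assay with 4.0 nM GBA and 2,4-dinitrophenyl β-D-glucoside, started by adding enzyme. A400 was followed, linear over 3 min. Three substrate levels were run at about seven inhibitor levels (0.2–5 Ki), with nonlinear fit to a competitive model checked by Dixon and Lineweaver–Burk plots.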

Changes are numbered by the printed parent chain. pKi: −log10 of the molar value. Calls of active or inactive are those of the source. No cut-off for these calls is given here.

For the molecule `O[C@H]1[C@H](O)CNC[C@@H]1O`, the results for the Activity (in experiment [1]; in the experiment listed under Homo sapiens [6]) were 24000 nM and 44600 nM, respectively. For the same molecule, the inhibition entry (in the experiment filed under Homo sapiens [2]; in experiment [4]; in [7]) was “inactive” each time. The fold change (FC) in [3] amounted to 1.5; in the experiment filed under Homo sapiens [8], 1.1. Moreover, the deltaTm in experiment [5] was 3.6 K.

One may read the pKi as the negative decadic logarithm of the Ki, by convention in mol/L. High values mean a low Ki, low ones a high Ki. As to `CCSCC[C@H]1NC[C@@H](O)[C@H](O)[C@H]1O`, the Activity in experiment [1] came out at 600 nM; in the experiment listed under Homo sapiens [6] it was 300 nM. In addition, the inhibition entry (in the experiment listed under Homo sapiens [2]; in experiment [4]; in experiment [7]) was “inactive” each time. For the same molecule, the values for the fold change (FC) (in experiment [3]; in the experiment listed under Homo sapiens [8]) were 2.5 and 1.3, respectively. Further, the deltaTm in experiment [5] stood at 7 K. This molecule also had a pKi in experiment [9] of 6.74.

For the molecule `O=C(CCCSCC[C@H]1NC[C@@H](O)[C@H](O)[C@H]1O)N1CCOCC1`, the Activity in [1] came to 4500 nM; in the experiment filed under Homo sapiens [6], 1500 nM. Further, the inhibition entry (in the experiment filed under Homo sapiens [2]; in [4]; in [7]) was “inactive” throughout. Besides, the fold change (FC) amounted to 3.2 in experiment [3] and 1.3 in the experiment filed under Homo sapiens [8]. In addition, the deltaTm in [5] amounted to 7.6 K. This molecule had a pKi in [9] of 6.35.

As for `CCN(CC)C(=O)CCCSCC[C@H]1NC[C@@H](O)[C@H](O)[C@H]1O`, the Activity in experiment [1] was 800 nM; in the experiment listed under Homo sapiens [6] it was 500 nM. For the same molecule, the inhibition entry (in the experiment listed under Homo sapiens [2]; in experiment [4]; in [7]) was “inactive” each time. Besides, the fold change (FC) in experiment [3] was 2.7; in the experiment filed under Homo sapiens [8], 1.3. In experiment [5], the deltaTm is 10 K. Also, the negative logarithm of the Ki (pKi) in experiment [9] was 6.60.

As for `CC(C)SCC[C@H]1NC[C@@H](O)[C@H](O)[C@H]1O`, the Activity in [1] worked out at 38 nM; in the experiment listed under Homo sapiens [6], 2.2 nM. Besides, the inhibition entry (in the experiment filed under Homo sapiens [2]; in [4]; in [7]) was “inactive” each time. Moreover, the values for the fold change (FC) (in [3]; in the experiment listed under Homo sapiens [8]) were 2.3 and 1.4, respectively. Also, the deltaTm in experiment [5] was found to be 7.8 K. Further, the negative-log Ki (pKi) in [9] is 7.12.

Consider `O=C(CSCC[C@H]1NC[C@@H](O)[C@H](O)[C@H]1O)NCc1ccccc1`, for which the values for the Activity (in experiment [1]; in the experiment filed under Homo sapiens [6]) were 190 nM and 63 nM, respectively. Also, the inhibition entry (in the experiment filed under Homo sapiens [2]; in experiment [4]; in experiment [7]) was “inactive” throughout. Moreover, the fold change (FC) was found to be 2.5 in experiment [3] and 1.3 in the experiment filed under Homo sapiens [8]. For the same molecule, the deltaTm in [5] was 11 K. Moreover, the negative logarithm of the Ki (pKi) in [9] was 7.52.

For the molecule `CCCC(=O)NCCSCC[C@H]1NC[C@@H](O)[C@H](O)[C@H]1O`, the values for the Activity (in [1]; in the experiment listed under Homo sapiens [6]) were 2700 nM and 2900 nM, respectively. Also, the inhibition entry (in the experiment listed under Homo sapiens [2]; in experiment [4]; in experiment [7]) was “inactive” in each case. The fold change (FC) in experiment [3] turned out to be 2.7; in the experiment filed under Homo sapiens [8] it was 1.3. The deltaTm in experiment [5] came to 8.2 K. This molecule also had a pKi in experiment [9] of 6.70.

In the case of `CC(C)(C)SCC[C@H]1NC[C@@H](O)[C@H](O)[C@H]1O`, the Activity in experiment [1] is 49 nM; in the experiment listed under Homo sapiens [6], 25 nM. In addition, the inhibition entry (in the experiment filed under Homo sapiens [2]; in experiment [4]; in experiment [7]) was “inactive” throughout. In addition, the figures for the fold change (FC) (in [3]; in the experiment listed under Homo sapiens [8]) were 2.3 and 1.2, respectively. Moreover, in [5], the deltaTm came to 8.4 K. Also, in experiment [9], the pKi is 7.54.

For `CC[C@H]1NC[C@@H](O)[C@H](O)[C@H]1O`, the inhibition entry (in the experiment listed under Homo sapiens [2]; in [4]; in experiment [7]) was “inactive” throughout. The fold change (FC) in [3] is 2.1; in the experiment listed under Homo sapiens [8], 1.2. The deltaTm in experiment [5] amounted to 4.4 K. The same molecule had a negative logarithm of the Ki (pKi) in [9] of 5.96. For the same molecule, the Activity in the experiment filed under Homo sapiens [6] amounted to 7000 nM.

Source of the values: ChEMBL document CHEMBL2029267, “Rapid assembly of a library of lipophilic iminosugars via the thiol-ene reaction yields promising pharmacological chaperones for the treatment of Gaucher disease” (J Med Chem, 2012).
